# Experimental data reported in ChEMBL document CHEMBL1145936, “Rational design of an indolebutanoic acid derivative as a novel aldose reductase inhibitor based on docking and 3D QSAR studies of phenethylamine derivatives” (J Med Chem, 2003).
# Biological target: Aldo-keto reductase family 1 member B1 (Sus scrofa, UniProt P80276)
# Assay: Inhibition of pig kidney aldose reductase (ALR2)
# How it was run: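 Enzyme prepared from pig kidney and assayed in vitro following a previously published method. Inhibition read spectrophotometrically at 340 nm; IC50 values reported. Tolrestat served as positive control.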
row,Compound,IC50
1,O=C(O)CCC(=O)NCCc1ccc(F)cc1,94 µM
2,O=C(O)/C=C/C(=O)NCc1ccccc1,150 µM
3,O=C(O)CCCC(=O)NCCc1ccc(Br)cc1,110 µM
4,CC(=O)NCCc1ccc(O)cc1,160 µM
5,CCCCCCCCCC(=O)NCCc1ccc(O)cc1,110 µM
6,COc1ccc(CCNC(=O)c2ccccc2C(=O)O)cc1,177 µM
7,O=C(NCCc1ccc(O)cc1)c1ccccc1,160 µM
8,O=C(O)CCC(=O)NCCc1ccccc1,78 µM
9,O=C(O)/C=C/C(=O)n1ccc2ccccc21,37 µM
10,O=C(O)CCC(=O)Nc1ccccc1,192 µM
11,O=C(O)c1ccccc1C(=O)NCCc1ccc(O)cc1,340 µM
12,O=C(O)CCCC(=O)NCc1ccccc1,133 µM
13,O=C(O)CCC(=O)NCCc1ccc(O)cc1,390 µM
14,O=C(O)CCC(=O)NCCc1ccc(Cl)cc1,99 µM
15,O=C(O)CCCC(=O)NCCc1ccc(Cl)cc1,154 µM
16,COc1ccc(CCNC(=O)/C=C/C(=O)O)cc1,155 µM
17,O=C(O)/C=C/C(=O)Nc1ccccc1,182 µM
18,O=C(O)CCC(=O)n1ccc2c(O)cccc21,7.4 µM
19,COc1ccc(CCNC(=O)CCCC(=O)O)cc1,185 µM
20,O=C(O)CCCC(=O)Nc1ccccc1,440 µM
21,O=C(O)CCC(=O)N1CCc2ccccc21,102 µM
22,CCCCCCCC(=O)NCCc1ccc(O)cc1,120 µM
23,CCC(C)C(=O)NCCc1ccc(O)cc1 (stereo not drawn),1800 µM

# The remaining compounds from weak to strong by IC50, led by results:
row,IC50,Compound
1,227 µM,O=C(O)c1ccccc1C(=O)Nc1ccccc1
2,203 µM,O=C(O)c1ccccc1C(=O)NCCc1ccc(Cl)cc1
3,180 µM,O=C(O)c1ccccc1C(=O)NCc1ccccc1
4,170 µM,COc1ccc(CCNC(=O)CCC(=O)O)cc1
5,150 µM,CCCCCCCCCCCCCCCC(=O)NCCc1ccc(O)cc1
6,141 µM,O=C(O)CCC(=O)NCc1ccccc1
7,130 µM,CCCCC(=O)NCCc1ccc(O)cc1
8,112 µM,O=C(O)/C=C/C(=O)NCCc1ccc(Cl)cc1
9,110 µM,CCCCCCCCCCCC(=O)NCCc1ccc(O)cc1
10,104 µM,O=C(O)CCCC(=O)NCCc1ccccc1
11,100 µM,COc1cc(C(=O)NCCc2ccc(O)cc2)cc(OC)c1OC
12,99 µM,O=C(O)/C=C/C(=O)NCCc1ccc(Br)cc1
13,95 µM,O=C(O)c1ccccc1C(=O)N1CCc2ccccc21
14,94 µM,O=C(O)CCC(=O)NCCc1ccc(Br)cc1
15,88 µM,O=C(O)c1ccccc1C(=O)NCCc1ccccc1
16,88 µM,O=C(O)c1ccccc1C(=O)NCCc1ccc(F)cc1
17,81 µM,O=C(O)c1ccccc1C(=O)NCCc1ccc(Br)cc1
18,80 µM,O=C(O)/C=C/C(=O)NCCc1ccc(O)cc1
19,76 µM,O=C(O)CCCC(=O)NCCc1ccc(F)cc1
20,75 µM,O=C(O)/C=C/C(=O)NCCc1ccc(F)cc1
21,73 µM,O=C(O)/C=C/C(=O)NCCc1ccccc1
22,40 µM,O=C(O)/C=C/C(=O)N1CCc2ccccc21
23,30 µM,O=C(O)c1ccccc1C(=O)n1ccc2ccccc21
24,24 µM,O=C(O)CCC(=O)n1ccc2ccccc21
25,16 µM,COc1ccc2c(C(=S)N(C)CC(=O)O)cccc2c1C(F)(F)F [TOLRESTAT]
